KCNK3 block: human KCNK3 channel inhibitors, primary screen, CHO cells, FluxOR thallium flux, B-score. Potassium channel subfamily K member 3 (Homo sapiens), O14649. FluxOR fluorescence; hits give low values. B-score at 10 µM. 0.84% of 340,000 active. AID 602410, 2012;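 active = B-score under library mean minus 4 SD, starting fluorescence ratio at most library mean plus 5 SD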;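 also: more negative B-score means stronger inhibition of thallium flux through KCNK3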
Kir21 inh: inhibitors of mouse Kir2.1 inward-rectifier potassium channel; 0.85% of 310,000 active; HEK293-Kir2.1, FluxOR thallium flux fluorescence; hits give low values; B-score at 10 µM; Inward rectifier potassium channel 2 (Mus musculus), P35561;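 active = fluorescence ratio B-score at or below minus 3 SD of library scores, with starting-brightness B-score within 2 SD, cut at about -4.2 in these data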;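 also: channel flux triggered by added potassium and thallium sulfate stimulus; B-score of peak minus minimum fluorescence over baseline after thallium stimulus; more negative B-score means stronger Kir2.1 block with less thallium influx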
hERG rescue: hERG rescue from dofetilide block, primary screen, cell-based, CHO-hERG, FluxOR thallium flux, dofetilide IC70. Voltage-gated inwardly rectifying potassium channel KCNH2 (Homo sapiens), Q12809. dofetilide IC70 present. activation (rescue from dofetilide block), less the hit threshold, % at 10 µM. 0.51% of 310,000 active;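 active = activation above the mean of controls blocked by dofetilide plus 5 SD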;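 also: thallium influx through hERG after potassium depolarization seen as dye fluorescence rise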
KCNQ1 block: inhibitors of human KCNQ1 channel, primary screen, cell-based, thallium flux, high-throughput | B-score at 10 µM | CHO-K1 KCNQ1, FluxOR thallium flux fluorescence; hits give high values | 1.3% of 310,000 active;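 active = compounds whose thallium flux B-score, printed positive for inhibition, exceeds three library SD while starting fluorescence stays within three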;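 also: channel opened by potassium depolarization with thallium stimulus after 20 min compound exposure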
KCNQ1 pot: potentiators or activators of KCNQ1 channel, primary screen, cell-based, thallium flux, high-throughput; CHO-K1 KCNQ1, thallium flux FluxOR fluorescence; hits give high values; B-score at 10 µM; AID 2648, 2010; 0.35% of 310,000 active; Potassium voltage-gated channel subfamily KQT member 1 (Homo sapiens), P51787;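 active = fluorescence ratio B-score, a plate-corrected score, at least three library SD, with initial intensity B-score within 5 SD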
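assay system = KCNQ1-transfected CHO-K1 cells | medium = assay buffer with matched DMSO | probe or stimulus = depolarizing K+/Tl+ stimulus, K2SO4 and Tl2SO4 each 12.5 mM in 5x stock | dosing = single dose | incubation = dye 90 min, compound 20 min, room temperature | detection = kinetic FluxOR fluorescence, 10 s baseline plus 110 s post-stimulus | evaluation = ratio B score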
KCNK9 inh: KCNK9 potassium channel inhibitors, primary screen, HEK293 cells, thallium flux; B-score at 10 µM; FluxOR thallium flux fluorescence; hits give low values; 1.2% of 310,000 active; Potassium channel subfamily K member 9 (Homo sapiens), Q9NPC2; AID 488922, 2010;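 active = ratio B-score over 3 SD below the library mean, with starting fluorescence within 5 SD of its mean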;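 also: negative B-score means less thallium flux so channel inhibition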
KCNK9 block conf: KCNK9 potassium channel inhibitors, confirmation, HEK293 cells, thallium flux, duplicate; shares compounds with KCNK9 inh; FluxOR thallium flux fluorescence; inhibition, % at 10 µM; 43% of 4,900 active; AID 492992, 2010;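 active = thallium signal inhibited by more than 5 SD of the compound-free buffer control wells, on both duplicate plates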;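 also: 0% = assay buffer control wells without compound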
Kir2-1 spec: mouse Kir2.1 channel inhibition, confirmation, selectivity assay for KCNK9 modulator project, cell-based, HEK293, thallium flux; 4% of 4,900 active; AID 492993, 2010; shares compounds with KCNK9 inh; Kir2.1 cells, FluxOR thallium flux fluorescence; inhibition, % at 10 µM;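 active = thallium signal drop more than 5 SD beyond the mean of the no-compound control wells, seen in both duplicate plates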;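 also: signal is fluorescence rise after thallium addition divided by baseline fluorescence; plate controls were assay buffer only for no effect and full block by chlorpromazine control for full effect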
KCNK9 uninduced: thallium flux in non-induced HEK293 cells, confirmation, counter-screen for KCNK9 inhibitor project, cell-based, second counter screen, non-induced KCNK9-HEK293. shares compounds with KCNK9 inh. inhibition, % at 10 µM. AID 492997, 2010. 40% of 4,900 active. FluxOR thallium flux;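 active = thallium signal drop beyond 5 SD of the untreated control mean, on both duplicate plates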;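 also: plate controls were buffer only IC0 wells for no effect and SID17386958 at its maximal inhibitory level for full effect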
Active calls of the source: *; i = inactive; / = no result shown; ! = a repeat was not active. Only some compounds are listed: those with a hit (about 3.7% of all), similar ones and a draw of the others.

SMILES | KCNK3 block | Kir21 inh | hERG rescue | KCNQ1 block | KCNQ1 pot | KCNK9 inh | KCNK9 block conf | Kir2-1 spec | KCNK9 uninduced
COc1cc2c(cc1OC)C(C)N(C(=O)c1ccc(Cl)c(S(=O)(=O)N3CCCCC3)c1)CC2 (configuration not stated) | i | 0.16 | -6.9 | i | i | -11.2* | 32.5%* | i | i
O=C(O)c1ccccc1NS(=O)(=O)c1cccc(-n2sc3ccccc3c2=O)c1 | i | 0.37 | -20.6 | i | 13* | i | i | i | i
Cc1ccc(NS(=O)(=O)c2ccc3c(c2)CC(=O)N3)cc1F | i | / | / | / | / | / | / | / | /
O=C(OCC(=O)N1CCCCCC1)c1ccc(Cl)c(S(=O)(=O)N2CCCC2)c1 | i | -1.54 | -4.4 | i | i | i | i | i | i
CCn1c(=O)c(C(=O)NNS(=O)(=O)c2ccc(C)cc2)c(O)c2ccccc21 | i | 0.22 | -7.3 | i | i | i | / | / | /
O=C(Nc1ccc(CN2CCCCC2)cc1)c1cc(Br)ccc1Cl | i | -1.1 | -5.9 | i | i | -8.53* | 30.5%* | i | 37.0%*
COCCn1c(N)c(N(Cc2ccccc2)C(=O)CSCC(=O)Nc2ccc(C)cc2)c(=O)[nH]c1=O | i | -0.21 | -13.3 | i | i | i | / | / | /
NC(=O)c1nsc(C(=O)N(Cc2ccc(F)cc2)C(C(=O)NCC2CCCO2)c2ccc(O)cc2)c1N (configuration not stated) | i | -2.29 | -9.2 | i | i | i | / | / | /
CSc1nc(N)c2cn[nH]c2n1 | i | / | / | / | / | / | / | / | /
COC(=O)CN(c1nc(C)cc(OC)n1)S(=O)(=O)c1ccccc1 | i | -3.16 | -3.3 | i | i | i | / | / | /
COc1ccc(-c2cc(-c3nnc(COC(=O)C4CC4)o3)c3ccccc3n2)cc1OC | i | 0.88 | -8.7 | i | i | i | / | / | /
O=C(Cn1nc2n(c1=O)-c1ccccc1SC2)N/N=C/c1ccncc1 | i | 0.25 | -2.8 | i | i | i | / | / | /
Cc1cnc(C(=O)N2CCc3c([nH]c4ccccc34)C2c2ccc(F)cc2)cn1 (configuration not stated) | i | -0.16 | -0.1 | i | i | i | / | / | /
N/C(=N\OC(=O)c1ccc([N+](=O)[O-])cc1)c1cccnc1 | i | -0.85 | -6.4 | i | i | i | / | / | /
CCOC(=O)c1ccccc1NC(=O)c1cn(-c2ccc(OC)cc2)c(=O)c2ccccc12 | i | 0.45 | -6.4 | i | i | -9.27* | 26.5%* | i | i
CCCCn1c(NCc2ccccc2O)nc2ccccc21 | i | 1.71 | -11.0 | i | i | i | / | / | /
CCN(c1ccccc1)S(=O)(=O)c1cc([N+](=O)[O-])ccc1N | i | -6.98* | -8.3 | i | i | -10.6* | 41.0%* | 31.0%* | 33.0%*
O=C(CC(=O)c1ccccc1O)c1ccc(F)cc1 | i | 1.09 | -3.0 | i | i | i | / | / | /
COc1ccc(S(=O)(=O)Nc2ccc3c(c2)C(=O)N([C@H](C)CO)C[C@H](C)[C@@H](CN(C)C(=O)NC2CCCCC2)O3)cc1 | i | / | / | / | / | / | / | / | /
Cc1ccc(C)c(S(=O)(=O)N2CCN(C(=O)CCC(=O)NCc3ccc(Cl)cc3Cl)CC2)c1 | i | / | / | / | / | / | / | / | /
O=C(Nc1ccc(OCC(F)(F)C(F)F)c(C(F)(F)F)c1)c1ccccc1 | i | 0.73 | -8.3 | i | i | i | / | / | /
CSc1nc(O)c(C(c2ccc(O)cc2)c2c(O)nc(SC)[nH]c2=O)c(=O)[nH]1 | i | -0.14 | -8.2 | i | i | i | / | / | /
COc1ccc(/C=N/NC(=O)c2cccc(NC(=O)c3ccccc3Cl)c2)cc1 | i | -0.95 | -7.3 | i | i | i | / | / | /
Clc1ccc(SCCOCCN2CCCCCC2)cc1 | i | -0.74 | -5.4 | i | i | i | / | / | /
Cc1c(/C=C(\C#N)C(=O)NCc2ccccc2)cc(C#N)n1C | i | 0.17 | -2.8 | i | i | i | / | / | /
SMILES | KCNK3 block | Kir21 inh | hERG rescue | KCNQ1 block | KCNQ1 pot | KCNK9 inh | KCNK9 block conf | Kir2-1 spec | KCNK9 uninduced
Cc1ccc(S(=O)(=O)CCSc2n[nH]c(=O)n2-c2ccc3c(c2)OCCO3)cc1 | i | -0.78 | -10.5 | i | i | i | / | / | /
O=C(Nc1nnc(Cc2ccccc2)s1)c1ccco1 | i | 0.84 | 1.3 | i | i | i | / | / | /
O=C(OCC(=O)c1ccc(Cl)cc1Cl)c1cnccn1 | i | 0.34 | -7.4 | i | i | i | / | / | /
CCC(c1nnnn1C(C)(C)C)N1CCN(c2cc(Cl)ccc2C)CC1 (configuration not stated) | -8.88* | 2.35 | -4.6 | i | i | -9.92* | 49.0%* | i | 47.0%*
O=C(CN1CCCCC1)NC(=O)NC1CCCCC1 | i | / | / | / | / | / | / | / | /
O=C(NCCN1CCOCC1)c1cccc(S(=O)(=O)N2CCCC2)c1 | i | 0.84 | -2.8 | i | i | i | / | / | /
C/C(COc1ccccc1)=N\NC(=O)c1nnn(-c2nonc2N)c1CSc1ccccc1 | i | -0.93 | -3.2 | i | i | i | / | / | /
